Assay results: ChEMBL document CHEMBL1143237, “Sulfonamide-1,2,4-triazole derivatives as antifungal and antibacterial agents: synthesis, biological evaluation, lipophilicity, and conformational studies” (Bioorg Med Chem, 2008)
Converted amounts (≈) assume the structure as drawn.

Columns and labels:
Aspergillus niger = assay: Antifungal activity against Aspergillus niger ATCC 6275 after 72 hrs by microdilution test; format: functional; details: ATCC 6275, 72 h
Summary of the method: (§1)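 Modified microdilution in malt broth. Spores were washed from malt agar with sterile 0.85% saline containing 0.1% Tween 80 and adjusted to about 1.0 × 10⁵ per well. Compounds were dissolved in DMSO and tested at […] µg/ml. Incubation 72 h at 28 °C. MIC is the lowest concentration with no visible growth under a binocular microscope. MFC by 2 µl subculture and a further 72 h at 28 °C.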

Enterobacter cloacae = assay: Antibacterial activity against Enterobacter cloacae after 24 hrs by microdilution test; format: functional
Summary of the method: (§2)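 Broth microdilution in LB medium in 96-well plates. Inoculum 1.0 × 10⁴ CFU per well, from a suspension set to 1.0 × 10⁵ CFU/ml in sterile saline. Compounds at […] µg/ml. Incubation 24 h at 28 °C. MIC is the lowest concentration with no visible growth under a binocular microscope. MBC by subculturing 2 µl into fresh broth for a further 72 h. OD540 read against blank. DMSO negative control.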

Aspergillus versicolor = assay: Antifungal activity against Aspergillus versicolor ATCC 11730 after 72 hrs by microdilution test; format: functional; details: ATCC 11730, 72 h; summary of the method: as §1
[1] = system: Staphylococcus epidermidis; assay: Antibacterial activity against Staphylococcus epidermidis ATCC 12228 after 24 hrs by microdilution test; format: functional; details: ATCC 12228, 24 h; summary of the method: as §2
[2] = Partition coefficient, log P of the compound; format: physicochemical; details: octanol/water
Summary of the method: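 Calculated, not measured: AlogP, IAlogP, ClogP, Cosmo logP, mlogP, Kowwin and XlogP were computed and averaged.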

Salmonella enteritidis = assay: Antibacterial activity against Salmonella enteritidis ATCC 13076 after 24 hrs by microdilution test; format: functional, Salmonella enterica subsp. enterica serovar Enteritidis; details: Salmonella enterica, ATCC 13076, 24 h; summary of the method: as §2
Aspergillus flavus = assay: Antifungal activity against Aspergillus flavus ATCC 9643 after 72 hrs by microdilution test; format: functional; details: ATCC 9643, 72 h; summary of the method: as §1
Escherichia coli = assay: Antibacterial activity against Escherichia coli ATCC 35210 after 24 hrs by microdilution test; format: functional; details: ATCC 35210, 24 h; summary of the method: as §2
Micrococcus luteus = assay: Antibacterial activity against Micrococcus flavus ATCC 10240 after 24 hrs by microdilution test; format: functional; details: ATCC 10240, 24 h; summary of the method: as §2
Talaromyces funiculosus = assay: Antifungal activity against Penicillium funiculosum ATCC 36839 after 72 hrs by microdilution test; format: functional; details: ATCC 36839, 72 h; summary of the method: as §1
Trichoderma viride = assay: Antifungal activity against Trichoderma viride IAM 5061 after 72 hrs by microdilution test; format: functional; summary of the method: as §1
Bacillus cereus = assay: Antibacterial activity against Bacillus cereus ATCC 10907 after 24 hrs by microdilution test; details: ATCC 10907, 24 h
Salmonella typhimurium = assay: Antibacterial activity against Salmonella Typhimurium ATCC 13311 after 24 hrs by microdilution test; format: functional, Salmonella enterica subsp. enterica serovar Typhimurium; details: Salmonella enterica, ATCC 13311, 24 h; summary of the method: as §2
Aspergillus ochraceus = assay: Antifungal activity against Aspergillus ochraceus ATCC 12066 after 72 hrs by microdilution test; format: functional; details: ATCC 12066, 72 h; summary of the method: as §1

Structure (SMILES)	MFC (Aspergillus niger) [µg/mL]	MIC (Aspergillus niger) [µg/mL]	MBC (Enterobacter cloacae) [µg/mL]	MIC (Enterobacter cloacae) [µg/mL]	MFC (Aspergillus versicolor) [µg/mL]	MIC (Aspergillus versicolor) [µg/mL]	MBC [1] [µg/mL]	MIC [1] [µg/mL]	logP [2]	MBC (Salmonella enteritidis) [µg/mL]	MIC (Salmonella enteritidis) [µg/mL]	MFC (Aspergillus flavus) [µg/mL]	MIC (Aspergillus flavus) [µg/mL]	MBC (Escherichia coli) [µg/mL]	MIC (Escherichia coli) [µg/mL]	MBC (Micrococcus luteus) [µg/mL]	MIC (Micrococcus luteus) [µg/mL]	MFC (Talaromyces funiculosus) [µg/mL]	MIC (Talaromyces funiculosus) [µg/mL]	MFC (Trichoderma viride) [µg/mL]	other results
COc1cc(Cc2n[nH]c(=S)n2-c2ccc(Cl)cc2)c(S(=O)(=O)N(C)C)cc1OC	150 (≈ 320 µM)	100 (≈ 213 µM)	100 (≈ 213 µM)	100 (≈ 213 µM)	150 (≈ 320 µM)	100 (≈ 213 µM)	150 (≈ 320 µM)	150 (≈ 320 µM)	2.4	150 (≈ 320 µM)	150 (≈ 320 µM)	100 (≈ 213 µM)	50 (≈ 107 µM)	150 (≈ 320 µM)	100 (≈ 213 µM)	150 (≈ 320 µM)	150 (≈ 320 µM)	100 (≈ 213 µM)	100 (≈ 213 µM)	100 (≈ 213 µM)	MIC (Trichoderma viride): 50 µg/mL (≈ 107 µM); MBC (Bacillus cereus): 150 µg/mL (≈ 320 µM); MIC (Bacillus cereus): 150 µg/mL (≈ 320 µM); MBC (Salmonella typhimurium): 150 µg/mL (≈ 320 µM); MIC (Salmonella typhimurium): 150 µg/mL (≈ 320 µM); MFC (Aspergillus ochraceus): 150 µg/mL (≈ 320 µM); MIC (Aspergillus ochraceus): 100 µg/mL (≈ 213 µM)
CCN(CC)S(=O)(=O)c1cc(OC)c(OC)cc1Cc1n[nH]c(=S)n1-c1ccccc1	150 (≈ 324 µM)	100 (≈ 216 µM)	100 (≈ 216 µM)	100 (≈ 216 µM)	150 (≈ 324 µM)	100 (≈ 216 µM)	150 (≈ 324 µM)	150 (≈ 324 µM)	2.48	150 (≈ 324 µM)	150 (≈ 324 µM)	150 (≈ 324 µM)	100 (≈ 216 µM)	150 (≈ 324 µM)	100 (≈ 216 µM)	150 (≈ 324 µM)	150 (≈ 324 µM)	150 (≈ 324 µM)	100 (≈ 216 µM)	100 (≈ 216 µM)	MIC (Trichoderma viride): 50 µg/mL (≈ 108 µM); MBC (Bacillus cereus): 150 µg/mL (≈ 324 µM); MIC (Bacillus cereus): 150 µg/mL (≈ 324 µM); MBC (Salmonella typhimurium): 150 µg/mL (≈ 324 µM); MIC (Salmonella typhimurium): 150 µg/mL (≈ 324 µM); MFC (Aspergillus ochraceus): 150 µg/mL (≈ 324 µM); MIC (Aspergillus ochraceus): 100 µg/mL (≈ 216 µM)
